Assay results published in ChEMBL document CHEMBL5678813, “Optimization of a novel series of N-phenylindoline-5-sulfonamide-based acyl CoA:monoacylglycerol acyltransferase-2 inhibitors: Mitigation of CYP3A4 time-dependent inhibition and phototoxic liabilities” (Bioorg Med Chem, 2015).

What was measured:
[1] = biological target: T1, Diacylglycerol O-acyltransferase 1 (Homo sapiens, UniProt O75907); assay: Inhibition of N-terminal FLAG-tagged full-length human DGAT1 expressed in recombinant baculovirus infected Sf21 cells using [1-14C]-oleoyl-CoA and 1,2-dioleoyl-glycerol as substrate incubated for 40 mins by TLC analysis
T1 sequence (O75907 whole entry): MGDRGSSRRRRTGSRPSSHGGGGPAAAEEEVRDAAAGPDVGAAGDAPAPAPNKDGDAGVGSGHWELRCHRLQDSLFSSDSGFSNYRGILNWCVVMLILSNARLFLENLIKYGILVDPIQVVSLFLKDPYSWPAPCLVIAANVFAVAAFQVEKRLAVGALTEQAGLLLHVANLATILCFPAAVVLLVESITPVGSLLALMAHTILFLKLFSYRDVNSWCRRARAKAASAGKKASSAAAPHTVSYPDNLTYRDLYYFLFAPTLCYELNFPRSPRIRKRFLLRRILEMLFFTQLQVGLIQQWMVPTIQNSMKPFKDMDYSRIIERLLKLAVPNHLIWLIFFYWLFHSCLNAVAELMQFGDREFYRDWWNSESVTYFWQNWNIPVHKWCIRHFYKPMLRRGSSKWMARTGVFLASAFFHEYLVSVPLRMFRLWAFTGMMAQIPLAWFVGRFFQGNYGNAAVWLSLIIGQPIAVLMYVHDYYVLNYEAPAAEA
Procedure, shortened: (§1)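 Membranes from baculovirus-infected Sf-21 cells, each enzyme at 30 µg/mL, incubated with 5 µM [1-14C]-oleoyl-CoA and 40 µM 1,2-dioleoyl-glycerol for 40 min at 32 °C. Lipids extracted by modified Bligh & Dyer, resolved on silica TLC, and radioactivity incorporated into lipids quantified.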

[2] = AUC in mouse at 1 mg/kg, po administered as cassette dose by LC/MS/MS analysis; assay type: ADME, organism-based; settings: in vivo
Procedure, shortened: (§2)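 Non-fasted mice dosed by cassette, iv 0.1 mg/kg or po 1 mg/kg suspended in 0.5% methylcellulose aqueous solution; plasma obtained from blood by centrifugation, deproteinized with acetonitrile, and compound concentrations measured by LC/MS/MS.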

[3] = Total clearance in mouse at 0.1 mg/kg, iv administered as cassette dose by LC/MS/MS analysis; assay type: ADME, organism-based; settings: in vivo; procedure, shortened: as §2
[4] = biological target: T2, Diacylglycerol O-acyltransferase 2 (Homo sapiens, UniProt Q96PD7); assay: Inhibition of N-terminal FLAG-tagged full-length human DGAT2 expressed in recombinant baculovirus infected Sf21 cells using [1-14C]-oleoyl-CoA and 1,2-dioleoyl-glycerol as substrate incubated for 40 mins by TLC analysis; procedure, shortened: as §1
T2 sequence (Q96PD7 whole entry): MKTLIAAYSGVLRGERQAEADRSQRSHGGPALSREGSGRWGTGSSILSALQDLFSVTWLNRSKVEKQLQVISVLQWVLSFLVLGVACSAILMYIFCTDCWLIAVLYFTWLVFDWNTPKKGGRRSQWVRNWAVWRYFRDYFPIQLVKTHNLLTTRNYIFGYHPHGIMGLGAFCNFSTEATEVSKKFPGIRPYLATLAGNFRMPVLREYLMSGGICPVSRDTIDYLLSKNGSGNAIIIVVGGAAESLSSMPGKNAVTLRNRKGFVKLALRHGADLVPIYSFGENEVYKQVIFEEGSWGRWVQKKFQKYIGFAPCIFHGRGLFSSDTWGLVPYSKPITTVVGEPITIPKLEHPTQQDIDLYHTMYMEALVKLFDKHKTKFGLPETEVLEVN

[5] = (§3) In vivo inhibition of MGAT2 in olive oil-induced C57BL/6J mouse model of hypertriglyceridemia assessed as reduction in plasma chylomicron triglyceride level at 3 mg/kg, po preadministered with compound for 6 hrs followed by Pluronic F127 addition for 30 mins and further treated with olive oil for 4 hrs by automatic analyzer relative to control; assay type: functional; settings: time 10.5 hrs
Procedure, shortened: (§4)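 Male C57BL/6J mice (20–25 g) fasted overnight and dosed orally at 0.3, 1 or 3 mg/kg. Olive oil (8 mL/kg po) or water given 6 h later, with Pluronic F127 500 mg/kg i.p. 30 min before oil. Tail-vein plasma taken at 0, 2 and 4 h and TG measured by automatic analyzer. CM/TG = oil-group TG minus water-group TG; AUC over 4 h; n = 5, mean ± SD; Williams' test vs vehicle.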

NIH3T3 = assay: Cytotoxicity against BALB/c mouse 3T3 cells assessed as reduction in cell viability at 6.25 uM incubated for 1 hrs in absence of UV irradiation by Celltiter-Glo assay relative to control; assay type: toxicity, cell-based; settings: nih3t3, 1 h
Procedure, shortened: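 BALB/c 3T3 cells seeded at 2.5 × 10^3 cells/well and grown 1 day. Compound at 6.25 µM in EBSS with 1 mM HEPES, preincubated 1 h. Plate kept dark (–UV) while the paired plate was irradiated. Medium replaced, cultured 24 h more. Viability read as cellular ATP by CellTiter-Glo, % of 1% DMSO control; n = 3, mean ± SD.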

Mus musculus = assay: as §3, with “level” for “level at 3 mg/kg, po”, “preadministered orally” for “preadministered”, “analyzer” for “analyzer relative to control”; assay type: functional; settings: dose 0.3-3 mg/kg, route po, time 10.5 hrs; procedure, shortened: as §4
[6] = MRT in mouse at 1 mg/kg, po administered as cassette dose by LC/MS/MS analysis; assay type: ADME, organism-based; settings: in vivo; procedure, shortened: as §2
CYP3A4 = CYP3A4 (Homo sapiens, UniProt P08684); assay: Reversible inhibition of CYP3A4 in human liver microsomes using midazolam as substrate at 10 uM incubated for 10 mins by LC/MS/MS analysis relative to control; assay type: ADME, Microsome; settings: probe midazolam
CYP3A4, sequence (P08684 whole entry, canonical isoform): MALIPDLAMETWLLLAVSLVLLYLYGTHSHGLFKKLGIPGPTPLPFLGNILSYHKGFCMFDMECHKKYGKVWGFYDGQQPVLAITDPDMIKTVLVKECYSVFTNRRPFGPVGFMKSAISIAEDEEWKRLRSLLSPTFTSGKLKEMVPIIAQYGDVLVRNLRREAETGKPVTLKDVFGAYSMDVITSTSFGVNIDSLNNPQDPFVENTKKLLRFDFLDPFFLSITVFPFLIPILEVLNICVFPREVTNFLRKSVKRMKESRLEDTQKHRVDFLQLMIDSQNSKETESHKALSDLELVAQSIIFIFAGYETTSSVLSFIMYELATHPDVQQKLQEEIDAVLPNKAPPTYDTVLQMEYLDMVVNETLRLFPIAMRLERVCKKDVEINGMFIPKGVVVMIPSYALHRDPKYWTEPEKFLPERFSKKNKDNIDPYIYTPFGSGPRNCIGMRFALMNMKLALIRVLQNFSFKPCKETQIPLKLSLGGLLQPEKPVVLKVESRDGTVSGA
Procedure, shortened: (§5)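 Human liver microsomes at 0.1 mg/mL incubated 10 min at 37 °C with isoform-specific substrate and 10 µM test compound. Pairs: 1A2 tacrine/1-hydroxytacrine; 2C8 paclitaxel/6α-hydroxypaclitaxel; 2C9 tolbutamide/4-hydroxytolbutamide; 2D6 dextromethorphan/dextrorphan; 3A4 midazolam/1'-hydroxymidazolam. Stopped with acetonitrile/water; metabolite measured by LC/MS/MS.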

[7] = Volume of distribution at steady state in mouse at 0.1 mg/kg, iv administered as cassette dose by LC/MS/MS analysis; assay type: ADME, organism-based; settings: in vivo, read-out: Vdss; procedure, shortened: as §2
CYP2C9 = CYP2C9 (Homo sapiens, UniProt P11712); assay: Reversible inhibition of CYP2C9 in human liver microsomes using tolbutamide as substrate at 10 uM incubated for 10 mins by LC/MS/MS analysis relative to control; assay type: ADME, Microsome; settings: probe tolbutamide; procedure, shortened: as §5
CYP2C9, sequence (P11712 whole entry): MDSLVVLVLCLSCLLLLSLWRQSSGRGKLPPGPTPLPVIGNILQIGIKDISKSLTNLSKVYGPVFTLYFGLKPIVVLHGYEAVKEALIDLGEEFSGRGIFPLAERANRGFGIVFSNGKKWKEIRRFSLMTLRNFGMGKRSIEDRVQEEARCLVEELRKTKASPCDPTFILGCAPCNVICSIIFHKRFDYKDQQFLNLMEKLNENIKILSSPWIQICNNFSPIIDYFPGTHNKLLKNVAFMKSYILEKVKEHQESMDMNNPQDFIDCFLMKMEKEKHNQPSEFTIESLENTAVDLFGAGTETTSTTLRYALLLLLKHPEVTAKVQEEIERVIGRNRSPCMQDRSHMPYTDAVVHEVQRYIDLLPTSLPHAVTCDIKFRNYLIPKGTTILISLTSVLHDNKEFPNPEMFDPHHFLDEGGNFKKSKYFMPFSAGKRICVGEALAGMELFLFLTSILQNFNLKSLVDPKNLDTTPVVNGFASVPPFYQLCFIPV

- IC50 [1]: > 10 µM
- AUC [2]: 2440 ng·h/mL
- clearance [3]: 3.42 mL/min/kg
- IC50 [4]: > 10 µM
- MRT [6]: 3.3 h
- inhibition at 10 min, 10 µM (CYP3A4): < 10%
- Vd [7]: 0.539 L/kg
- inhibition at 10 min, 10 µM (CYP2C9): 17%
SMILES: Cn1nc(C(F)(F)F)cc1-c1cnc(N2CCc3cc(S(=O)(=O)Nc4c(F)cc(Cl)cc4F)cc(N4CCCC4=O)c32)nc1 [TP-020]
- inhibition in vivo at 3 mg/kg [5]: 100%
- Activity (NIH3T3): 99%
- inhibition (Mus musculus): Dose-Dependent Effect
